MC4R ag barr: agonists of human melanocortin 4 receptor (MC4R) beta-arrestin | hit rate 0.98% among 360,000 | U2OS MC4R beta-arrestin complementation, luminescence; percent of melanotan II response, DMSO zero | activation, % at 8.9 µM | AID 540308;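 active = activation above a per-plate cutoff, the mean activation of sample wells on that plate plus 3 SD, cut at about 8% in these data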
Target sequence (P32245 whole entry, looked up): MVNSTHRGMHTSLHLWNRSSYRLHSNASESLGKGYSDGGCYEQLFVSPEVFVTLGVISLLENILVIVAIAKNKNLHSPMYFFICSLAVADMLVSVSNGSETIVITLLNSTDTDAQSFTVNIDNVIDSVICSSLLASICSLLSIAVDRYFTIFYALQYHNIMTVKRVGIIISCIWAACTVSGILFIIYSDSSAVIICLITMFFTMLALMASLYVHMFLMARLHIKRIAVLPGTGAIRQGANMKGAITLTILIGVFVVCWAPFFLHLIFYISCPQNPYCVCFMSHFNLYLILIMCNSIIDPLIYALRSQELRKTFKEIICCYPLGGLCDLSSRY
Exocytosis inh: lytic granule exocytosis inhibition. TALL-104 LAMP-1 surface exposure, flow cytometry; cells stimulated with thapsigargin and PMA. inhibition, % at 10 µM. hit rate 0.66% among 360,000;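 active = inhibition above about 55%, limit read from the data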
TbMetRS inhib: blocks T. brucei methionyl-tRNA synthetase activity; purified T. brucei MetRS, ATP depletion, Kinase-Glo luminescence; inhibition, % at 11.9 µM; hit rate 0.4% among 360,000; AID 624268;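 active = inhibition above a per-plate cutoff of the control wells' mean inhibition plus 3 SD, cut at about 5.5% in these data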
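Test system: purified T. brucei MetRS enzyme. Also added: ATP, methionine and E. coli bulk tRNA substrates. Compound: 11.9 µM single point. Schedule: 15 min enzyme-compound preincubation, 2 h reaction, 10 min detection, 25 °C. Signal: luciferase luminescence of residual ATP, Kinase-Glo. Evaluation: percent inhibition versus plate control medians. Controls: DMSO wells, low control.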
ABCB6 inh 2: blocks the human ABCB6 transporter | hit rate 0.19% among 360,000 | Q9NP58 | fluorescence ratio to DMSO, % at 10 µM | K562-ABCB6 porphyrin accumulation, flow cytometry, 1 h; active compounds read low;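 active = fluorescence ratio to DMSO below 75%, the collection mean minus 3 SD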;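 note: signal is porphyrin accumulated inside mitochondria; lower ratio means ABCB6 inhibition with less porphyrin fluorescence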
hiPSC survival: hiPSC single-cell survival enhancement; ATPlite luminescence; 100% = ROCK inhibitor wells, 0% = DMSO; survival enhancement, % at 20 µM; hit rate 0.044% among 360,000; AID 602274; in the data active = survival enhancement above about 18%;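 note: cells exposed to compounds for 16 hours before the ATP read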
MC4R antag cAMP: blocks human MC4R cAMP signaling; MC4R-expressing cells, MTII-stimulated cAMP, LANCE TR-FRET; inhibition, % at 6.5 µM; hit rate 0.48% among 360,000; AID 540295;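 active = inhibition above its plate's cutoff, the mean of tested wells on that plate plus 3 SD, cut at about 29% in these data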
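Assay system: U2OS cells stably expressing human melanocortin 4 receptor (MC4R) / Dosing: 6.5 µM / Timing: compound 30 min, challenge 1 h, detection 1 h / Measured by: Eu-cAMP/anti-cAMP TR-FRET, emission 671 nm / Replicates: singlicate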
Hits are given with their value; – = inactive; · = no result given. The list is not random: actives were taken first. Their share in the collection is about 2.6%.

SMILES	MC4R ag barr	Exocytosis inh	TbMetRS inhib	ABCB6 inh 2	hiPSC survival	MC4R antag cAMP
CCOC(=O)c1c(CSC(=N)N)n(-c2ccccc2)c2cc(Br)c(OC(C)=O)cc12	–	80.6	–	–	–	–
Cc1cc(C)cc(-n2nnnc2SCC(=O)Nc2nc(-c3ccc(F)cc3)cs2)c1	30.0	–	–	–	–	–
CC1CCCCC1NC(=O)COc1ccccc1C#N (stereo unspecified)	–	–	–	–	–	–
Cc1ccc(NS(=O)(=O)c2c(C)[nH]c(C)c2C(=O)N2CCCC2)cc1	–	–	–	–	–	–
COc1ccc(C2=CC3=C(Br)C(=O)C(C)(O)C(=O)C3=CO2)cc1 (stereo unspecified)	–	–	–	–	–	35
CN(C)/N=C/C=C1\CCC/C(=C\c2ccc(F)c(F)c2)C1=O	–	90	–	–	–	–
Cc1cccn2cc(-c3ccc(NC(=O)Cc4ccccc4)cc3)nc12	9.3	–	–	–	–	–
COc1ccccc1C(=O)Nc1ccccc1N1CCCCC1	–	67.1	–	–	–	–
COc1ccc2nc3c(nc2c1)CCCC3	–	–	–	–	–	–
CN(C)Cc1c(C(=O)N/N=C/c2ccccc2OCc2c(F)cccc2Cl)nnn1-c1nonc1N	–	95	–	–	–	–
O=c1cc[nH]c2cccc(Cc3ccccc3)c12	–	–	21	–	–	–
O=C(NNc1c2ccccc2nc2ccccc12)c1ccccc1O	–	107.8	–	–	–	–
Cc1ccc(-c2noc(CCC(=O)Nc3cc(C)ccn3)n2)cc1	9.2	–	–	–	–	–
CCCN1CCN(CCCNC(=O)CCNC(=O)Cn2ccc3ccccc3c2=O)CC1	–	–	–	–	–	–
O=C(NCc1ccccc1)N1CCN(c2ccc(F)cc2)CC1	–	–	–	–	–	–
O=C(c1ccc(F)cc1)C(CN1CCOCC1)c1ccccc1 (stereo unspecified)	–	–	–	–	–	–
CC1(C)C[C@@H](O)CC2(C1)C[C@]1(C)CC(O)[C@H]2C(C)(C)C1 (stereo partly specified)	–	–	–	–	–	–
CCCCCCCCCCOC(=O)Cn1c(COc2ccc(Cl)cc2)[n+](C)c2ccccc21	16.9	–	–	–	–	–
CCOC(=O)c1sc(=S)n(-c2ccc(OC)cc2)c1C	–	–	–	–	–	–
Cc1[nH]n(-c2ccccc2)c(=O)c1C(C[N+](=O)[O-])c1ccccc1Cl (stereo unspecified)	–	–	–	–	–	–
COC(=O)c1cn(C(=O)c2ccc(C)cc2)c2ccccc12	–	–	–	–	–	–
O=c1[nH]nc(-c2ccc(F)cc2)cc1Cc1cccs1	–	–	–	–	–	–
COc1ccc(N(C(=O)CCl)C(C(=O)NCCc2ccccc2)c2cccs2)cc1 (stereo unspecified)	11.7	–	–	–	–	–
COc1ccc(Sc2nnc(-c3ccccc3)cc2C#N)cc1	–	–	–	–	–	–
CCC(CO)Oc1cc(NCc2ccccc2Cl)c2ncn(C(C)C)c2c1 (stereo unspecified)	–	–	–	–	–	–
SMILES	MC4R ag barr	Exocytosis inh	TbMetRS inhib	ABCB6 inh 2	hiPSC survival	MC4R antag cAMP
Cc1[nH]nc(N=CC2=C(O)CC(c3ccco3)CC2=O)c1-c1ccc(Cl)cc1 (stereo unspecified)	–	98.5	–	–	–	–
Nc1c(Cl)cc(C2=NCCn3c2c2ccc([N+](=O)[O-])cc2[n+]3[O-])cc1Cl	–	82.2	–	–	–	–
COc1cccc(/C=N/Nc2ccccc2C(=O)O)c1O	–	–	–	–	–	–
Cc1ccc(N2C(=O)/C(=C\c3ccco3)SC2=S)cc1	10	–	–	–	–	–
O=C(OCn1ncc(Cl)c(Cl)c1=O)c1cccc(C(F)(F)F)c1	–	–	–	–	75	–
CCN1/C(=C\c2ccc3cc(C)ccc3[n+]2CC)Sc2cc(C)c(C)cc21	–	73	–	–	–	–
Cc1ccc(-c2nnc(SCC(=O)Nc3ccc(S(=O)(=O)N4CCCCCC4)cc3)o2)cc1	9.3	–	–	–	–	–
Brc1cccc(-c2nnc3sc(CNCc4ccco4)cn23)c1	–	–	–	–	–	–
COc1ccc(C(=O)OCC(=O)Nc2ccc(Cl)cn2)cc1	8.8	–	–	–	–	–
CC(C)(C=O)C1=CC(=O)c2ccccc2C1=O	–	91	–	–	–	–
COc1ccc(CC(=O)Nc2cccc(-c3nnc(-c4ccccc4)o3)c2)cc1OC	–	69	–	–	–	–
COc1cc(CNC2CCCCCCC2)ccc1OCC(N)=O	–	–	–	–	–	–
S=c1nc(NCCc2ccccc2Cl)c2ccccc2[nH]1	12.1	–	–	–	–	–
Cc1nc2sc(C(=O)OC(C)C)c(N)c2c(C)c1C	–	–	–	–	–	–
Cc1c(NC(C)c2cc(Cl)ccc2O)c(=O)n(-c2ccccc2)n1C (stereo unspecified)	–	–	–	–	–	–
Cc1sc(-c2ccccn2)nc1OC(=O)c1ccc(F)cc1F	–	–	–	–	–	–
Cn1cnnc1SCC(=O)c1ccc2c(c1)OCO2	–	–	–	–	22	–
CCOC(=O)C1=CN(Cc2cccc(Br)c2)S(=O)(=O)NC1C (stereo unspecified)	–	–	–	–	–	–
CC(=O)Nc1ccc(-c2ccnc3c2CC(C)(C(=O)NCc2cccc(Cl)c2)O3)cc1 (stereo unspecified)	–	–	–	–	–	–
O=C(O)c1ccc(NC(=O)c2cn(-c3ccccc3)nc2-c2cccc(Cl)c2)cc1	–	–	–	–	–	–
COCCn1c(=NC(=O)c2cc(Cl)sc2Cl)sc2cc(S(N)(=O)=O)ccc21	9.3	–	–	–	–	–

Screening results: PubChem BioAssay, several laboratories
